Read-outs that look alike come from different tables or passages of the source.
Experiments:
[1] = Cell count after trypan blue dye treatment; format: cell-based; details: human, HepG2/NTCP cells
JEV RNA replication = test: JEV replicon Firefly luciferase; format: cell-based; details: Japanese encephalitis virus, 72 h, read-out: EC50 JEV
Summary of the method: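 JEV replicon cells (BHKMuarPACLuc rep, maintained with puromycin 10 μg/ml) were seeded at 1×10^5 per well in triplicate. They were treated with several concentrations of test compound for 72 h, then firefly luciferase was measured. Activity was expressed relative to untreated cells (100%), mean±SD of triplicates, and EC50 was derived.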

HEV RNA replication = test: HEV/NanoLuc luciferase; format: cell-based; details: Hepatitis E virus, PLC-PRF-5, 72 h, read-out: EC50 HEV
Summary of the method: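 HEV replicon RNA was electroporated into PLC/PRF/5 cells, which were plated at 2.5×10^4 per well in triplicate. Cells were treated with several concentrations of test compound for 72 h, and NanoLuc was read by Nano-Glo. Signal was taken relative to untreated cells (100%), mean±SD of triplicates, and EC50 was derived.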

HBV/NL virus entry = test: HBV/NL reporter assay, entry step; format: cell-based, hepatitis B virus; details: HBV/NL-infected HepG2/NTCPmyc cells, NL activity
Summary of the method: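 Reporter HBV/NL virus came from supernatant of HepG2 cells cotransfected with pUC1.2HBV/NL and pUC1.2HBVΔε. HepG2/NTCPmyc cells were infected at 10–100 genome equivalents with 4% PEG8000 and 2% DMSO overnight, with test compound applied per the entry-step schedule. NanoLuc activity was read with Nano-Glo, relative to untreated cells (100%), mean±SD of triplicates. P was computed vs. untreated.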

HCV RNA replication [2] = details: read-out: EC50 HCV (HuH-7), HuH-7 cell-derived assays, cited from earlier work
[3] = test system: HBV/NL, covalently closed circular DNA formation to translation of viral mRNAs; test: HBV/NL reporter assay, after entry to translation steps; format: cell-based, hepatitis B virus; details: HBV/NL-infected HepG2/NTCPmyc cells, NL activity
HBV = HBV replication assay; format: cell-based; details: Hepatitis B virus, HepG2, read-out: EC50 HBV
Summary of the method: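 Inoculum was HBV from HepG2.2.15 supernatant, given at 1000 genome equivalents/cell in medium with 4% PEG8000 and 2% DMSO for 24 h. Medium was then replaced and cells were cultured 8 days. Cellular DNA was extracted and HBV DNA quantified by real-time qPCR. Results were taken relative to untreated cells (100%), mean±SD of triplicates.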

HCV RNA replication [4] = details: read-out: EC50 HCV (Li23), Li23 cell-derived assays, cited from earlier work
HuH-7 = details: read-out: CC50 HCV (HuH-7), HuH-7 cell-derived assays, cited from earlier work
DENV RNA replication = test: DENV/Gaussia luciferase; format: cell-based; details: Dengue virus, BHK-21, 72 h, read-out: EC50 DENV
Summary of the method: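 BHK-21 cells were seeded at 1×10^4 per well in triplicate and transfected with the DENV replicon plasmid DGL2. At 24 h post-transfection they were treated with several concentrations of test compound for 72 h, then Gaussia luciferase was measured. Signal was expressed relative to untreated cells (100%), mean±SD of triplicates, and EC50 was derived.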

Li23 = details: read-out: CC50 HCV (Li23), Li23 cell-derived assays, cited from earlier work
[5] = CellTiter 96 AQueous one solution cell proliferation assay; format: cell-based; details: human, PLC/PRF/5 cells
Summary of the method: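 PLC/PRF/5 cells seeded at 2.5×10^4 per well in triplicate and exposed to several concentrations of test compound for 72 h. Viability was read by the CellTiter 96 AQueous one solution assay. Values were taken relative to untreated cells (100%), given as mean±SD of triplicates, and CC50 was derived from the curves.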

[6] = compared with N-89; ref [3]; cited from earlier work

Row | Compound | CC50 at 9 days [1] [µM] | EC50 (JEV RNA replication) [µM] | EC50 (HEV RNA replication) [µM] | Effect on the process of virus entry (HBV/NL virus entry) | EC50 (HCV RNA replication [2]; ref Ueda et al. [4]) [µM] | Effect on the process of covalently closed circular DNA formation to translation of viral mRNAs [3] | EC50 (HBV) [µM] | EC50 (HCV RNA replication [4]; ref Ueda et al. [4]) [µM] | CC50 (HuH-7; ref Ueda et al. [4]) [µM] | EC50 (DENV RNA replication) [µM] | CC50 (Li23; ref Ueda et al. [4]) [µM] | CC50 at 72 h [5] [µM] | Water solubility [6] | EC50 (HCV RNA replication [2]; ref Mori et al. [16]) [µM] | EC50 (HCV RNA replication [4]; ref Mori et al. [16]) [µM] | CC50 (HuH-7; ref Mori et al. [16]) [µM] | CC50 (Li23; ref Mori et al. [16]) [µM]
1 | OCCCCCCC1COOC2(CCCCCCCCCCC2)OOC1 [N-251, 6-(1,2,6,7-tetraoxaspiro[7.11]nonadec-4-yl)hexan-1-ol] | 16 | 15 | 13 | did not prevent the process of virus entry | 0.14 to 0.98 | not inhibited | 1.9 | 0.059 to 0.29 | 0.49 to 3.8 | 6.5 | 1.1 to 2.8 | 56 | higher water solubility than N-89 |  |  |  | 
2 | NC(=O)c1ncn([C@@H]2O[C@H](CO)[C@@H](O)[C@H]2O)n1 [RBV, Ribavirin, reference compound] | > 100 | 22 | 19 |  |  |  | > 100 |  |  | 15 |  | > 100 |  | > 100 | 8.7 to 15.9 | > 100 | > 100

Source: PMC6047365 (Biochemistry and Biophysics Reports, 2018)
